Data: PMC4469080 (Bioorganic & medicinal chemistry letters, 2015)
Where two headings read alike, the source gives them in different places.

Columns and labels:
mouse SR-BI [1] = target: T1, mouse SR-BI (Mus musculus, UniProt Q61009); conditions: read-out: IC50 in the primary assay; previous probes; cited from earlier work
T1 sequence (Q61009 1-509): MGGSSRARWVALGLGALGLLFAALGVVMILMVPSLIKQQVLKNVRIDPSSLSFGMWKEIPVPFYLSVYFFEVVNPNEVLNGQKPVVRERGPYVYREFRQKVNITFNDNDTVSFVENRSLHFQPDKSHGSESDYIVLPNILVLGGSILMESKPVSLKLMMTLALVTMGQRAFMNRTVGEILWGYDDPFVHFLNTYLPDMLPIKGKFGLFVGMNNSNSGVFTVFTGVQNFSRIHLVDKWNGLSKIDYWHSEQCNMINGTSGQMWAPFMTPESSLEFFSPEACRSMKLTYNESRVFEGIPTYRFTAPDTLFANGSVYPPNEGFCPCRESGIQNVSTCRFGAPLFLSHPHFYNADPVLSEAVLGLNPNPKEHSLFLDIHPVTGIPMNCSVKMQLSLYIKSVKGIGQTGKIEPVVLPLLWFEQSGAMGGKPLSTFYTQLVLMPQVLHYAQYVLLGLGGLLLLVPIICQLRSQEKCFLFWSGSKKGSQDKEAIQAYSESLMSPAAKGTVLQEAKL

mouse SR-BI [2] = target: T1, mouse SR-BI; assay: DiI-HDL uptake assay; assay type: cell-based; conditions: for activity in DiI uptake assay (in words): inhibition of SR-BI-mediated lipid uptake
Method in brief: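 CHO cells (ldlA line) overexpressing mouse SR-BI take up the fluorescent lipid DiI from DiI-labeled HDL particles. In the high-throughput screen, compounds were tested at 12.5 μM against 1 μM BLT-1 as the positive control. Plates with Z′ < 0.3 were excluded, and a counterscreen removed compounds that quenched DiI-HDL fluorescence in a dose-dependent manner. IC50 values came from retests of compounds as purified dry powders.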

Solubility in PBS = assay type: physicochemical; conditions: in PBS (with 1% DMSO)

COCC(=O)n1ccc2cc(-c3csc(NC(=O)c4cc(OC)cc(OC)c4)n3)ccc21 [ML278]
IC50 (mouse SR-BI [1]): 6 nM

C[C@@H]1CN([C@H](C)CO)C(=O)c2cc(NC(=O)C3CCCCC3)ccc2O[C@H]1CN(C)S(=O)(=O)c1cccc(Cl)c1 [Compound 6]
IC50 (mouse SR-BI [2]; DiI uptake assay, average of at least two measurements (Table 4, various analogs)): 800 nM

C[C@@H]1CN([C@H](C)CO)C(=O)c2cc(NC(=O)C3CCCCC3)ccc2O[C@H]1CN(C)C(=O)c1ccc(Cl)cc1 [Compound 5]
activity in DiI uptake assay (in words) (mouse SR-BI [2]): inactive

CC(C)NC(=O)Nc1ccc2c(c1)C(=O)N([C@H](C)CO)C[C@@H](C)[C@H](CN(C)S(=O)(=O)c1ccc(Cl)cc1)O2 [Compound 4]
activity in DiI uptake assay (in words) (mouse SR-BI [2]): abrogated the activity

C[C@@H]1CN([C@H](C)CO)C(=O)c2cc(NC(=O)Cc3cn(C)c4ccccc34)ccc2O[C@H]1CN(C)S(C)(=O)=O [Compound 1g]
solubility (Solubility in PBS): good solubility | activity in DiI uptake assay (in words) (mouse SR-BI [2]): weak potency

COC[C@@H](C)N1C[C@@H](C)[C@H](CN(C)S(=O)(=O)c2ccc(Cl)cc2)Oc2ccc(NC(=O)NC(C)C)cc2C1=O [Compound 11]
activity in DiI uptake assay (in words) (mouse SR-BI [2]): only weakly active

CC(C)NC(=O)Nc1cccc2c1O[C@@H](CN(C)S(=O)(=O)c1ccc(Cl)cc1)[C@H](C)CN([C@H](C)CO)C2=O [Compound 3]
activity in DiI uptake assay (in words) (mouse SR-BI [2]): inactive

C[C@@H]1CN([C@H](C)CO)C(=O)c2cc(NC(=O)Cc3cn(C)c4ccccc34)ccc2O[C@H]1CN(C)S(=O)(=O)c1ccc(Cl)cc1 [Compound 1a]
IC50 (mouse SR-BI [2]): 460 nM

C[C@@H]1CN([C@H](C)CN(C)C)C(=O)c2cc(NC(=O)Cc3cn(C)c4ccccc34)ccc2O[C@H]1CN(C)S(=O)(=O)c1ccc(Cl)cc1 [Compound 10]
activity in DiI uptake assay (in words) (mouse SR-BI [2]): inactive

C[C@@H]1CN([C@H](C)CN)C(=O)c2cc(NC(=O)Cc3cn(C)c4ccccc34)ccc2O[C@H]1CN(C)S(=O)(=O)c1ccc(Cl)cc1 [Compound 9]
activity in DiI uptake assay (in words) (mouse SR-BI [2]): inactive

CC(C)NC(=O)Nc1ccc2c(c1)C(=O)N(C(C)C)C[C@@H](C)[C@H](CN(C)S(=O)(=O)c1ccc(Cl)cc1)O2 [Compound 12]
activity in DiI uptake assay (in words) (mouse SR-BI [2]): weak activity
